One assay deals with Coagulation factor X (Homo sapiens, UniProt P00742). Kind of assay: In vitro evaluation for the concentration needed for inhibiting factor Xa by 50%.
Assay [1] in a line: In vitro evaluation for the concentration needed to double the Plasma recalcification clotting time. Type of assay: functional, Homo sapiens. The method, boiled down:
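Human plasma incubated with saline or inhibitor in saline for 2 min at 37 °C. Clotting started with 20 mM CaCl2 solution. Result given as the concentration that doubles plasma clotting time (CT2).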

In the next assay the target is Prothrombin (Homo sapiens, UniProt P00734). Nature of the assay: In vitro evaluation for the concentration needed for inhibiting thrombin by 50%.
Assay [2] concerns Rattus norvegicus. Kind of assay: Ex vivo anticoagulant activity was measured by calculating the Activated partial thromboplastin time at 0.5 hr by dose of 300 mg/kg on oral administration in male Wistar rat. Type of assay: functional. Put shortly:
(§1)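 Male Wistar rats (200-250 g), fasted overnight, given compound dissolved in water by stomach tube. Anesthetized with sodium thiopental (100 mg/kg, ip) 15 min after dosing. Jugular vein blood taken into trisodium citrate at several time points and centrifuged to platelet-poor plasma. APTT read after mixing plasma with saline and Platerin Plus activator, clotting started with 20 mM CaCl2. Reported as test/control ratio, mean ± SE, n = 4-5.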

In assay [3] the test system is Rattus norvegicus. Nature of the assay: Ex vivo anticoagulant activity was measured by calculating the Activated partial thromboplastin time at 1 hr by dose of 300 mg/kg on oral administration in male Wistar rat. Format: functional. Put shortly: as §1
The test system of assay [4] is Rattus norvegicus. Kind of assay: Ex vivo anticoagulant activity was measured by calculating the Activated partial thromboplastin time at 2 hr by dose of 300 mg/kg on oral administration in male Wistar rat. Type of assay: functional. The method, boiled down: as §1
Assay [5] relates to Rattus norvegicus. Kind of assay: Ex vivo anticoagulant activity was measured by calculating the Activated partial thromboplastin time at 4 hr by dose of 300 mg/kg on oral administration in male Wistar rat. Format: functional. The method, boiled down: as §1
Assay [6] concerns Rattus norvegicus. Nature of the assay: Ex vivo anticoagulant activity was measured by calculating the Activated partial thromboplastin time (test/control) at 1 hr by dose of 100 mg/kg on oral administration in male Wistar rat. Type of assay: functional. The method, boiled down: as §1
Assay [7] concerns Rattus norvegicus. Nature of the assay: Ex vivo anticoagulant activity was measured by calculating the Activated partial thromboplastin time (test/control) at 2 hr by dose of 100 mg/kg on oral administration in male Wistar rat. Format: functional. Put shortly: as §1
For assay [8], the system named is Rattus norvegicus. Kind of assay: Ex vivo anticoagulant activity was measured by calculating the Activated partial thromboplastin time (test/control) at 4 hr by dose of 100 mg/kg on oral administration in male Wistar rat. Type of assay: functional. Put shortly:
as §1

For assay [9], the system named is Rattus norvegicus. Nature of the assay: Ex vivo anticoagulant activity was measured by calculating the Activated partial thromboplastin time (test/control) at 0.5 h by dose of 100 mg/kg on oral administration in male Wistar rat. Type of assay: functional. Put shortly: as §1

Coagulation factor X, sequence (P00742 41-179 limits assumed): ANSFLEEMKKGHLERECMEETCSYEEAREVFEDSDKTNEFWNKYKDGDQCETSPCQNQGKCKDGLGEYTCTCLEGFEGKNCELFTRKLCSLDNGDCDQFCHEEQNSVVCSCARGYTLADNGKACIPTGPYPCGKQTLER
Coagulation factor X, sequence (P00742 235-488 limits assumed): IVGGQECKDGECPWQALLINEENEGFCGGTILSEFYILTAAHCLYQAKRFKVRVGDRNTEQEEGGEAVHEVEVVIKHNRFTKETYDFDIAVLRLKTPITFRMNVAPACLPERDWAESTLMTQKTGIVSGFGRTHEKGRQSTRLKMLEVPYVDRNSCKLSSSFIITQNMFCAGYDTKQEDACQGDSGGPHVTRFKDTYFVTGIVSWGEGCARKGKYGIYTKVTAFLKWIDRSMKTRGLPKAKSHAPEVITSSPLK

The term IC50 denotes the concentration that gives 50% inhibition. Higher therefore signals weaker potency in that assay. For the molecule `CC(=N)N1CC[C@H](Oc2ccc(C(Cc3cc4cc(C(=N)N)ccc4o3)C(=O)O)cc2)C1` (some centres not stated), the IC50 turned out to be 0.5 µM on Coagulation factor X and 15 µM against Prothrombin. Further, the CT2 in assay [1] worked out at 6 µM.
For the molecule `CCOC(=O)C(Cc1ccc(O[C@H]2CCNC2)cc1)c1cc2cc(C(=N)N)ccc2o1` (some centres not stated), the figures for the IC50 on Coagulation factor X and against Prothrombin were 52 µM and 20 µM, respectively. Also, the CT2 in [1] came out at 31 µM. For the same molecule, the Tested/Control in the assay with Rattus norvegicus [2] is recorded as 0.98; in the assay with Rattus norvegicus [3], 1.3; in the assay on Rattus norvegicus [4] it was 1.11; in the assay on Rattus norvegicus [5] it was 1.05.
On to `CCOC(=O)C(Cc1cc2ccc(C(=N)N)cc2o1)c1ccc(O[C@H]2CCNC2)cc1` (some centres not stated), for which the IC50 against Coagulation factor X was 1.7 µM; against Prothrombin, 36 µM. Moreover, the CT2 in assay [1] was found to be 8.3 µM.
The corresponding values for `N=C(N)c1ccc2cc(CC(C(=O)O)c3ccc(O[C@H]4CCNC4)cc3)oc2c1` (some centres not stated) are 1.7 µM, more than 1000 µM and 16 µM.
The corresponding values for `CCOC(=O)C(Cc1ccc2cc(C(=N)N)ccc2c1)c1ccc(O[C@H]2CCNC2)cc1` (some centres not stated) are 4.2 µM, 38 µM and 12.4 µM.
Consider `N=C(N)c1ccc2oc(CC(C(=O)O)c3ccc(O[C@H]4CCNC4)cc3)cc2c1` (some centres not stated), for which the CT2 in assay [1] is 14 µM. Moreover, the Tested/Control is 1.28 in the assay on Rattus norvegicus [2], 1.4 with Rattus norvegicus [3], 1.25 with Rattus norvegicus [4] and 1.2 with Rattus norvegicus [5]. At Prothrombin, this molecule gave a 50% inhibitory concentration (IC50) of 230 µM.
Regarding `CC(=N)N1CC[C@H](Oc2ccc(C(Cc3ccc4cc(C(=N)N)ccc4c3)C(=O)O)cc2)C1` (some centres not stated), the CT2 in assay [1] was 4.4 µM.
As to `N=C(N)c1ccc2oc(CCc3ccc(O[C@H]4CCNC4)cc3)cc2c1`, the concentration for half-maximal inhibition (IC50) was 0.94 µM on Coagulation factor X and 100 µM against Prothrombin. For the same molecule, the CT2 in assay [1] was 7.5 µM.
Turning to `CC(=N)N1CC[C@H](Oc2ccc([C@H](Cc3ccc4ccc(C(=N)N)cc4c3)C(=O)O)cc2)C1` [DX-9065A], in [1], the CT2 was determined as 0.5 µM. Also, the Tested/Control with Rattus norvegicus [6] is recorded as 1.51; with Rattus norvegicus [7], 1.48; in the assay on Rattus norvegicus [8], 1.28; with Rattus norvegicus [9], 1.63.
In the case of `CC(=N)N1CC[C@H](Oc2ccc(CCc3cc4cc(C(=N)N)ccc4o3)cc2)C1`, the results for the IC50 on Coagulation factor X and on Prothrombin were 0.64 µM and 4 µM, respectively. Besides, the CT2 in assay [1] stood at 1.2 µM.
With `N=C(N)c1ccc2oc(CCc3cc4cc(C(=N)N)ccc4o3)cc2c1`, the 50% inhibitory concentration (IC50) came to 0.1 µM against Coagulation factor X and 5 µM against Prothrombin. Besides, in [1], the CT2 is 1.6 µM.
Regarding `CCOC(=O)C(Cc1cc2cc(C(=N)N)ccc2o1)c1ccc(O[C@H]2CCNC2)cc1` (some centres not stated), the values for the 50% inhibitory concentration (IC50) at Coagulation factor X and against Prothrombin were 1 µM and 21 µM, respectively. In addition, in assay [1], the CT2 came out at 20 µM. In addition, the Tested/Control is 1.17 with Rattus norvegicus [2], 1.17 in the assay with Rattus norvegicus [3], 1.19 in the assay with Rattus norvegicus [4] and 1.21 in the assay with Rattus norvegicus [5].
`CC(=N)N1CC[C@H](Oc2ccc([C@@H](Cc3ccc4ccc(C(=N)N)cc4c3)C(=O)O)cc2)C1`: the CT2 in assay [1] is 6 µM.
Regarding `CC(=N)N1CC[C@H](Oc2ccc(C(Cc3ccc4ccc(C(=N)N)cc4c3)C(=O)O)cc2)C1` (some centres not stated), the CT2 in assay [1] came out at 1.3 µM.
As for `N=C(N)c1ccc2cc(CC(C(=O)O)c3ccc(O[C@H]4CCNC4)cc3)ccc2c1` (some centres not stated), the values for the 50% inhibitory concentration (IC50) against Coagulation factor X and against Prothrombin were 4.1 µM and more than 100 µM, respectively. For the same molecule, the CT2 in [1] was 22 µM.
With `N=C(N)c1ccc2oc(C(Cc3ccc(O[C@H]4CCNC4)cc3)C(=O)O)cc2c1` (some centres not stated), the concentration for half-maximal inhibition (IC50) was 45 µM on Coagulation factor X and 9 µM against Prothrombin. Moreover, the CT2 in [1] stood at 14 µM. For the same molecule, the Tested/Control in the assay with Rattus norvegicus [3] was 1.33; in the assay on Rattus norvegicus [4], 1.15; in the assay on Rattus norvegicus [5], 1.16.
In the case of `CCOC(=O)C(Cc1ccc2ccc(C(=N)N)cc2c1)c1ccc(O[C@H]2CCNC2)cc1` (some centres not stated), the IC50 at Coagulation factor X is 0.31 µM; on Prothrombin, more than 600 µM. Moreover, the CT2 in assay [1] came out at 3.2 µM.
With `CC(=N)N1CC[C@H](Oc2ccc(C(Cc3cc4ccc(C(=N)N)cc4o3)C(=O)O)cc2)C1` (some centres not stated), the IC50 is 0.84 µM at Coagulation factor X and more than 400 µM against Prothrombin. In addition, in assay [1], the CT2 came to 5.6 µM.
Consider `N=C(N)c1ccc2ccc(CC(C(=O)O)c3ccc(O[C@H]4CCNC4)cc3)cc2c1` (some centres not stated), for which the IC50 was 0.2 µM against Coagulation factor X and more than 1600 µM against Prothrombin. Also, the CT2 in assay [1] was determined as 3.2 µM.

(Values after ChEMBL document CHEMBL1127638, “Dibasic (amidinoaryl)propanoic acid derivatives as novel blood coagulation factor Xa inhibitors” (J Med Chem, 1994).)
